Results from article PMC4243878 (British Journal of Clinical Pharmacology, 2014).
“And” between values parts separate entries of the source, which are not always exact repeats. Identical values can stand only once. Like-named read-outs stand apart in the source and are kept apart here.

Assays:
[1] = type: in vivo, human; settings: Cohort 1, boceprevir 800 mg every 8 h + dolutegravir 50 mg once daily (n = 15); geometric mean (%CVb)
Method in brief: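 Cohort 1 took 800 mg oral boceprevir three times daily with 50 mg dolutegravir daily for 10 days, with moderate-fat meals. Plasma was acidified with phosphoric acid, and the stereoisomers were extracted by solid-phase extraction. Analysis was LC-MS/MS with heated nebulizer, positive ion mode, calibrated 0.0052–5.2 and 0.0048–4.8 μg ml−1. Parameters came from noncompartmental steady-state analysis, reported as geometric means (%CVb) and median Tmax, and were compared with label values without statistics.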

[2] = cited from earlier work
[3] = type: in vivo, human; settings: for Cmin / AUC / Cmax / concentration at 24 h / half-life: geometric mean (95% CI); for AUC / Cmax / concentration at 24 h / half-life: both, human, plasma, oral; for AUC: AUC0–τ; for concentration at 24 h: Cτ
Method in brief: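 Healthy adults took 50 mg oral dolutegravir once daily with a morning moderate-fat meal, alone for 5 days. They then continued for 10 days with boceprevir 800 mg or telaprevir 750 mg three times daily, with no washout. Plasma was assayed by validated LC-MS/MS. Noncompartmental parameters used actual sampling times, with Cτ taken at 24 h postdose. Log-transformed AUC0–τ, Cmax and Cτ were analysed by mixed-model ANOVA (subject random, treatment fixed). Results were given as GLS mean ratios with 95% CI versus dolutegravir alone.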

[4] = Safety: adverse events in healthy adult subjects; type: in vivo, human; settings: dolutegravir n = 32, combinations n = 16 each
Method in brief: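 Healthy adults aged 18–65 were randomised into two cohorts of 16. Period 1: 50 mg dolutegravir once daily for 5 days. Period 2, with no washout: Cohort 1 added boceprevir 800 mg three times daily, Cohort 2 added telaprevir 750 mg three times daily, both for 10 days. Doses were given with moderate-fat meals (30% fat, 600 calories). Adverse events were recorded and graded for intensity and drug relatedness.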

[5] = previous dolutegravir clinical studies; cited from earlier work
[6] = cited from earlier work; remark: listed apart in the source
[7] = type: in vivo, human; settings: Cohort 2, telaprevir 750 mg every 8 h + dolutegravir 50 mg once daily (n = 15)
Method in brief: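 Cohort 2 took 750 mg oral telaprevir three times daily with 50 mg dolutegravir daily for 10 days, with moderate-fat meals. Plasma was acidified with phosphoric acid, and (S)-telaprevir was extracted by supported liquid extraction. Analysis was LC-MS/MS with TurboIonSpray, positive ion mode, calibrated 0.1–20 μg ml−1. Steady-state parameters came from noncompartmental analysis and were compared with label data without formal statistics.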

[8] = Boceprevir alone, historical, ref Boceprevir package insert, 2013
[9] = Cohort 1, dolutegravir 50 mg once daily + boceprevir 800 mg every 8 h, Period 2 (n = 13)
[10] = Cohort 1, dolutegravir + boceprevir vs. dolutegravir
[11] = Cohort 2, dolutegravir 50 mg once daily + telaprevir 750 mg every 8 h, Period 2 (n = 15)
[12] = Cohort 2, dolutegravir + telaprevir vs. dolutegravir
[13] = 50 mg, Cohort 1, dolutegravir 50 mg once daily alone, Period 1 (n = 16)
[14] = 50 mg, Cohort 2, dolutegravir 50 mg once daily alone, Period 1 (n = 16)
[15] = coadministration with telaprevir vs dolutegravir alone
[16] = Telaprevir alone, historical, ref Telaprevir package insert, 2013

CC(C)(C)NC(=O)N[C@H](C(=O)N1C[C@H]2[C@@H]([C@H]1C(=O)NC(CC1CCC1)C(=O)C(N)=O)C2(C)C)C(C)(C)C (stereo partly shown) [Boceprevir, boceprevir]
Cmin [1]: 0.07 (23) μg ml^−1
Cτ [1]: 0.08 (35) μg ml^−1
AUC0–τ [2, 8]: 5408 ng·h/mL
Cmax [2, 8]: 1723 ng/mL
Cmin [2, 8]: 80 ng/mL
half-life [2]: 3 to 4 h

C[C@@H]1CCO[C@H]2Cn3cc(C(=O)NCc4ccc(F)cc4F)c(=O)c(O)c3C(=O)N12 [Dolutegravir]
Cmin [3, 9]: 1.36 (1.10, 1.68) μg ml^−1
Cmin ([3]; Cohort 1, dolutegravir 50 mg once daily alone, Period 1 (n = 16)): 1.00 (0.79, 1.25) μg ml^−1
AUC0–τ GLS mean ratio (95% CI) [3, 10]: 1.07 (0.924, 1.234)
Cmax GLS mean ratio (95% CI) [3, 10]: 1.05 (0.941, 1.176)
Cmin GLS mean ratio (95% CI) [3, 10]: 1.36 (1.106, 1.684)
Cτ GLS mean ratio (95% CI) [3, 10]: 1.08 (0.878, 1.329)
t1/2 GLS mean ratio (95% CI) [3, 10]: 1.05 (0.940, 1.166)
Cmin [3, 11]: 2.03 (1.73, 2.38) μg ml^−1
Cmin ([3]; Cohort 2, dolutegravir 50 mg once daily alone, Period 1 (n = 16)): 1.18 (0.96, 1.46) μg ml^−1
AUC0–τ GLS mean ratio (95% CI) [3, 12]: 1.25 (1.183, 1.327)
Cmax GLS mean ratio (95% CI) [3, 12]: 1.19 (1.096, 1.282)
Cmin GLS mean ratio (95% CI) [3, 12]: 1.76 (1.570, 1.963)
Cτ GLS mean ratio (95% CI) [3, 12]: 1.37 (1.274, 1.468)
t1/2 GLS mean ratio (95% CI) [3, 12]: 1.18 (1.061, 1.305)
AUC [3, 13]: 61500 ng·h/mL
AUC [3, 14]: 68900 ng·h/mL
Cmax [3, 13]: 4620 ng/mL
Cmax [3, 14]: 4990 ng/mL
concentration at 24 h [3, 13]: 1310 ng/mL
concentration at 24 h [3, 14]: 1590 ng/mL
half-life ([3]; 50 mg, t1/2, Cohort 1, dolutegravir 50 mg once daily alone, Period 1 (n = 16)): 13.2 h
half-life ([3]; 50 mg, t1/2, Cohort 2, dolutegravir 50 mg once daily alone, Period 1 (n = 16)): 14.5 h
AUC [3, 9]: 65300 ng·h/mL
AUC [3, 11]: 84200 ng·h/mL
Cmax [3, 9]: 4820 ng/mL
Cmax [3, 11]: 5810 ng/mL
concentration at 24 h [3, 9]: 1400 ng/mL
concentration at 24 h [3, 11]: 2090 ng/mL
half-life ([3]; t1/2, Cohort 1, dolutegravir 50 mg once daily + boceprevir 800 mg every 8 h, Period 2 (n = 13)): 13.8 h
half-life ([3]; t1/2, Cohort 2, dolutegravir 50 mg once daily + telaprevir 750 mg every 8 h, Period 2 (n = 14)): 16.7 h
change (increase) in dolutegravir Cτ ([3]; coadministration with boceprevir vs dolutegravir alone): 8% and < 10%
increase in dolutegravir AUC0–τ [3, 15]: 25%
increase in dolutegravir Cmax [3, 15]: 19%
increase in dolutegravir Cτ [3, 15]: 37%
change in dolutegravir exposure ([3]; with boceprevir): 7%
change in dolutegravir exposure ([3]; with telaprevir): 25%
All adverse events: Abdominal pain [4]: 0 n (%)
All adverse events: Anal haemorrhage [4]: 0 n (%)
All adverse events: Anorectal discomfort [4]: 0 n (%)
All adverse events: Any adverse event [4]: 4 (13) n (%)
All adverse events: Dysgeusia [4]: 0 n (%)
All adverse events: Haemorrhoids [4]: 0 n (%)
All adverse events: Headache [4]: 2 (6) n (%)
All adverse events: Maculopapular rash [4]: 1 (3) n (%)
Drug-related adverse events: Abdominal pain [4]: 0 n (%)
Drug-related adverse events: Any adverse event [4]: 2 (6) n (%)
Drug-related adverse events: Dysgeusia [4]: 0 n (%)
Drug-related adverse events: Headache [4]: 1 (3) n (%)
Drug-related adverse events: Maculopapular rash [4]: 1 (3) n (%)
Subjects withdrawn because of AEs [4]: 0 n (%)
Elevated alanine aminotransferase, frequency [5]: <1–2 % of subjects

CCC[C@H](NC(=O)[C@@H]1[C@H]2CCC[C@H]2CN1C(=O)[C@@H](NC(=O)[C@@H](NC(=O)c1cnccn1)C1CCCCC1)C(C)(C)C)C(=O)C(=O)NC1CC1 [Telaprevir, telaprevir]
AUC0–τ [6, 16]: 22300 ng·h/mL
Cmax [6, 16]: 3510 ng/mL
Cmin [6, 16]: 2030 ng/mL
half-life [6]: 9 to 10 h
Cmin ([7]; geometric mean (%CVb)): 1.72 (25) μg ml^−1
Cτ ([7]; geometric mean (%CVb)): 1.75 (26) μg ml^−1
Tmax ([7]; median (range)): 3.00 (2.0, 4.0) h
